Statin myotox sup: suppressors of simvastatin-induced myotoxicity in C2C12 myotubes; ATP luminescence, 48 h; scaled: DMSO 0, geranylgeraniol control 100; 330,000 compounds, 0.78% hits; rescue of ATP level, % at 7.49 µM;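 active means mean ATP rescue above about 67%, or every replicate alone reaching that limit, limit read from the data, passing the limit was not always enough; inconclusive means no clear call, values can overlap the other calls; inactive means mean under the limit and some replicate under it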;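 further: myotubes were challenged with 10 µM simvastatin during compound exposure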
PGC1a acetyl inh: modulators of PGC1a acetylation. U2OS PGC1a acetylation, AlphaScreen anti-acetyl-lysine; with virally co-expressed GCN5 acetyltransferase. inhibition, % at 15.6 µM. 350,000 compounds, 0.17% hits. AID 651687;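 active means every replicate shows inhibition of at least 40%; inconclusive means mean inhibition at least 40% but some replicate below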
DENV2 CPE rescue: DENV2-induced cell death inhibition; DENV2-infected cells, cytopathic effect rescue, plate reader; CPE inhibition, % at 9.99 µM; 350,000 compounds, 1.7% hits; AID 651640; in the data active means CPE inhibition above about 20%, passing the limit was not always enough; inconclusive means no clear call, values can overlap the other calls; tested in BHK-21 cells
SIRT5 block: blocks human SIRT5 desuccinylation of peptide. Q9NXA8. Purified SirT5, succinyl-peptide AMC, trypsin-coupled fluorescence. inhibition, % at 15 µM. 330,000 compounds, 1.1% hits. AID 652115; in the data active means inhibition above about 15%; inconclusive means no clear call, values can overlap the other calls
Target sequence (Q9NXA8 whole entry, looked up): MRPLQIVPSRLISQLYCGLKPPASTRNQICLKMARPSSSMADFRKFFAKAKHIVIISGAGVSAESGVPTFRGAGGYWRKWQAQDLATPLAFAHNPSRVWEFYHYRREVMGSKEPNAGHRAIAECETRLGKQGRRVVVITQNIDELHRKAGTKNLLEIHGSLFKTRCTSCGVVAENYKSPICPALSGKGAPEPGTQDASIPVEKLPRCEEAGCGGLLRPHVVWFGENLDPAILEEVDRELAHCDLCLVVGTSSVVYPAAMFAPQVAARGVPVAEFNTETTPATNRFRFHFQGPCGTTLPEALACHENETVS
S100A4 MyoIIA: blocks human S100A4 binding to myosin IIA peptide. AID 652163. 360,000 compounds, 0.14% hits. inhibition, % at 10.7 µM. P26447. S100A4/TAMRA-MyoIIA peptide fluorescence polarization;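 active means mean inhibition of at least 70% across replicates, with every replicate also reaching that level; inconclusive means mean inhibition reaches 70% but some replicates fall short; inactive means mean inhibition below 70%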
Target sequence (P26447 whole entry, looked up): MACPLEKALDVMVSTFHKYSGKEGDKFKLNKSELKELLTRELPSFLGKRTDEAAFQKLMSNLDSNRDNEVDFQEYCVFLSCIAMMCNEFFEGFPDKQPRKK
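assay system = human S100A4 monomer with TAMRA-labelled myosin IIA peptide | also added = labelled myosin peptide probe, 5 nM | incubation = 5 min between mix addition and reading | control set = DMSO and TFP controls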
Large screens that a line does not name were inactive; ! = a repeat was not active. Sampled rows, rich in hits. Any-hit rate of the full collection: about 2.9%.

O=C(C[C@@H]1C[C@H]2c3cc(NC(=O)c4ccc5c(c4)OCO5)ccc3O[C@H]2[C@H](CO)O1)NCc1ccc(Oc2ccccc2)cc1	SIRT5 block 22
CCC/C(=C1/c2ccccc2C(=O)N1c1ccccc1)c1ccc(O[C@@H]2CCCCO2)cc1	DENV2 CPE rescue 36.9
C[C@H]1CN([C@@H](C)CO)C(=O)c2cc(NC(=O)NC3CCCCC3)ccc2O[C@H]1CN(C)Cc1ccc2c(c1)OCO2	none (no result: SIRT5 block)
O=C(c1cccc(-c2cccc3nccn23)c1)N1CCOCC1	DENV2 CPE rescue 33 (no result: PGC1a acetyl inh, SIRT5 block)
CC(=O)N1[C@@H]2c3ccc(C4=CCCC4)c(=O)n3C[C@H]1[C@H](CO)[C@H]2C(=O)N[C@@H](C)c1ccccc1	none (no result: PGC1a acetyl inh)
C[C@H](CO)N1C[C@H](C)[C@@H](CN(C)C(=O)Cc2ccccc2)OCCCC[C@H](C)Oc2ccc(NS(=O)(=O)c3ccccc3)cc2C1=O	none (no result: Statin myotox sup)
C[C@H]1CN([C@@H](C)CO)C(=O)c2cc(Br)cnc2O[C@H]1CN(C)C(=O)c1ccc(F)cc1	none (no result: DENV2 CPE rescue, SIRT5 block, S100A4 MyoIIA)
O=C(C[C@H]1CC[C@@H]2[C@H](COC[C@H](O)CN2Cc2cccc(C(F)(F)F)c2)O1)NCc1ccc(F)cc1	none
CC(C)C(=O)Nc1ccc2c(c1)C(=O)N(C)[C@H]1CC[C@H](CC(=O)Nc3ccccc3)O[C@@H]1CO2	none
C/C(=N\NC(=O)c1ccc(CSc2cccc3cccnc23)cc1)C1CCCCC1	DENV2 CPE rescue 102.5
O=C(NNS(=O)(=O)c1ccc(F)cc1)c1cccc(O)c1	SIRT5 block 17
C[C@H](CO)N1C[C@H](C)[C@@H](CN(C)C(=O)Nc2ccccc2)Oc2c(NS(=O)(=O)c3ccc(Cl)cc3)cccc2C1=O	none
C[C@H](O)C#Cc1ccc2c(c1)O[C@H](CN(C)Cc1ccc(-c3ccccc3)cc1)[C@@H](C)CN([C@@H](C)CO)S2(=O)=O	SIRT5 block 30
O=C(c1cccnc1)N1C[C@H]2[C@@H](c3ccccc31)[C@H](CO)N2C(=O)Nc1cccc(F)c1	none
O=C(Cn1c(C(F)(F)F)nc2ccccc21)N1CCCC1	none (no result: DENV2 CPE rescue, SIRT5 block, S100A4 MyoIIA)
COc1ccc(-c2ncc3ccccn23)cc1	Statin myotox sup 99.3 (no result: DENV2 CPE rescue, SIRT5 block, S100A4 MyoIIA)
CCOC(=O)Cc1sc(N)nc1C	DENV2 CPE rescue 41 (no result: Statin myotox sup)
O=C(COc1ccc(-n2ccnc2)cc1)Nc1cccc(F)c1	none
C[C@H](CO)N1C[C@H](C)[C@@H](CN(C)C(=O)Nc2ccc(F)cc2)Oc2ccc(NC(=O)Nc3ccccc3)cc2CC1=O	none
CCCCn1c(=O)c(-c2ccccc2)c(O)c2ccccc21	Statin myotox sup 120 (no result: DENV2 CPE rescue, SIRT5 block, S100A4 MyoIIA)
CC(C)CN1C(=O)C(NC(=O)C2CC2)(C(F)(F)F)C2=C1CC(C)(C)CC2=O (stereo unspecified)	SIRT5 block 36 (no result: Statin myotox sup)
COc1ccc2nc(NC(=O)c3ccc([N+](=O)[O-])o3)sc2c1	DENV2 CPE rescue 21.5 (no result: PGC1a acetyl inh)
CC(C)NC(=O)Nc1cccc2c1O[C@@H](CN(C)S(C)(=O)=O)[C@@H](C)CN([C@@H](C)CO)C2=O	none
CCCCN(CC)CCCNC(=O)CC1Oc2ccccc2NC1=O (stereo unspecified)	SIRT5 block 17
O=C(C[C@@H]1CC[C@H]2[C@@H](COC[C@@H](O)CN2C(=O)c2ccncc2)O1)Nc1ccc(-c2ccccc2)cc1	DENV2 CPE rescue 20.9
C[C@@H](O)CNC(=O)c1[nH]cnc1C(=O)Nc1cccc(Cl)c1	none
Cc1noc(C)c1NC(=O)N(C)C[C@@H]1OCCCC[C@H](C)Oc2ccc(NS(=O)(=O)c3c(C)noc3C)cc2C(=O)N([C@@H](C)CO)C[C@H]1C	none
Cc1cccc(NC(=O)c2onc3c2CCCC3)c1C	Statin myotox sup 73 (no result: DENV2 CPE rescue, SIRT5 block, S100A4 MyoIIA)
Cc1noc(C)c1NC(=O)N(C)C[C@H]1OCCCC[C@H](C)Oc2ccc(NS(=O)(=O)c3ccc(F)cc3)cc2C(=O)N([C@H](C)CO)C[C@@H]1C	S100A4 MyoIIA 134 (no result: PGC1a acetyl inh)
C=C(C)C(=O)OCCCCCCOc1ccc(C(=O)O)cc1	Statin myotox sup 97.0 (no result: DENV2 CPE rescue, SIRT5 block, S100A4 MyoIIA)
C[C@@H]1CN([C@@H](C)CO)C(=O)Cc2cc(NC(=O)C3CC3)ccc2O[C@H]1CN(C)Cc1ccc(Oc2ccccc2)cc1	Statin myotox sup 74.3
C[C@@H]1CCCCO[C@@H](CN(C)CC2CC2)[C@H](C)CN([C@@H](C)CO)C(=O)c2cc(NC(=O)CCC(F)(F)F)ccc2O1	none (no result: Statin myotox sup)
COc1ccc(N(Cc2cc3ccccc3[nH]c2=O)S(=O)(=O)c2ccc(C)cc2)cc1	none
CC(=O)C[C@@H](O)CC(=O)[C@H]1OC(=O)[C@H](C)C/C=C\Cc2ccccc21	none
C[C@@H]1CN([C@@H](C)CO)S(=O)(=O)c2ccc(-c3cncnc3)cc2O[C@H]1CN(C)C(=O)C1CCC1	none
CC(C)c1cc(C(=O)Nc2ccc3c(c2)OCO3)no1	Statin myotox sup 83 (no result: SIRT5 block)
COc1ccc(NC(=O)Nc2ccc3c(c2)C(=O)N([C@@H](C)CO)C[C@@H](C)[C@@H](CN(C)S(C)(=O)=O)O3)cc1	none
O=C1CCN(Cc2ccccc2)CCN1[C@H](COc1ccccc1)c1ccccc1	none (no result: SIRT5 block)
CO[C@H]1CN(C)C(=O)c2ccc(NC(=O)Nc3ccccc3F)cc2OC[C@H](C)N(C(C)=O)C[C@H]1C	none
S=C(c1ccccc1)N1CCN(c2ccccc2)CC1	none
C[C@@H]1CN([C@@H](C)CO)C(=O)c2cc(-c3ccccc3)cnc2O[C@@H]1CN(C)C(=O)c1ccccc1F	DENV2 CPE rescue inconclusive
Cc1ccccc1N=Nc1ccc(O)c2ncccc12	none (no result: Statin myotox sup)
Cc1noc(C)c1S(=O)(=O)Nc1ccc2c(c1)C(=O)N([C@H](C)CO)C[C@H](C)[C@H](CN(C)Cc1ccc(C(=O)O)cc1)OCCCC[C@@H](C)O2	DENV2 CPE rescue 50.4 (no result: Statin myotox sup)
O=C(NCCCN1CCC(Cc2ccccc2)CC1)C1CCN(S(=O)(=O)N2CCOCC2)CC1	Statin myotox sup 90 (no result: DENV2 CPE rescue, SIRT5 block, S100A4 MyoIIA)
Cc1ccc2nc(-c3cccc(NC(=O)c4ccc5c(c4)OCCO5)c3)oc2c1	Statin myotox sup 110 (no result: DENV2 CPE rescue)
C[C@H](CO)N1C[C@H](C)[C@H](CN(C)C(=O)Nc2cccc3ccccc23)OCCCC[C@H](C)Oc2ccc(NC(=O)Nc3cccc4ccccc34)cc2C1=O	none (no result: Statin myotox sup)
COc1ccc(NC(=O)N(C)C[C@H]2Oc3ccc(NC(=O)CCC(F)(F)F)cc3C(=O)N([C@@H](C)CO)C[C@@H]2C)cc1	none (no result: SIRT5 block)
O=C(Nc1nc2ccccc2s1)c1ccc([N+](=O)[O-])o1	none (no result: Statin myotox sup, PGC1a acetyl inh)
COCCNC(=O)C[C@@H]1CC[C@H]2[C@@H](COC[C@H](O)CN2Cc2cccc(-c3ccncc3)c2)O1	S100A4 MyoIIA 90

Screening results deposited in PubChem by Broad Institute.
